# Columns and labels:
# healthy male subjects [1] = experiment: NeuroCart body sway; assay type: in vivo, human; conditions: 12-hour post-dose period
# Outline: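 Single-dose, placebo-controlled study in fasted healthy men, tested twice pre-dose and at 0.5–10 h post-dose. Anteroposterior sway was recorded with eyes closed using a Wright-type ataxiameter. Movements over 2 min were integrated and expressed in mm. Values were ln-transformed, and change from baseline over 12 h was analysed by MMRM against pooled placebo, baseline as covariate, then back-transformed.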
# dogs = experiment: Preclinical dog cardiovascular study; assay type: in vivo; conditions: any dose
# [2] = tested on: dopamine release induced by infusion of NMDA in the striatum; experiment: NMDA-induced dopamine release in the striatum; assay type: in vivo; conditions: rats, oral dose of 10 mg/kg
# healthy male subjects [3] = experiment: NeuroCart saccadic eye movement; assay type: in vivo, human; conditions: 12-hour post-dose period
# Outline: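 Fasted healthy men were tested twice pre-dose and at 0.5–10 h post-dose with the head fixed 58 cm from the screen. Subjects followed a dot jumping about 15 degrees to either side. Fifteen saccades were recorded at random 3–6 s intervals. Peak velocity (deg/s) was averaged over artefact-free saccades. Change from baseline over 12 h was analysed by MMRM against pooled placebo.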
# [4] = Pharmacokinetics, first-in-human single ascending dose study; assay type: in vivo; conditions: n = 8
# Outline: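 Healthy men received a single fasted dose of 3–200 mg, with 8 on active drug per cohort. Plasma was sampled pre-dose and at 0.25–36 h. Drug was quantified by validated LC–MS/MS (LLOQ 1.00 ng/mL). Cmax, tmax, t1/2, AUClast and AUC∞ were calculated by noncompartmental analysis using actual elapsed sampling times.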
smiles,measurement,setting,value
"CN1CCC23CCCCC2C1Cc1ccc(C(N)=O)cc13 (stereo not drawn) [ALKS 7119, (9α, 13α)‐17‐methylmorphinan‐3‐carboxamide]","Body sway, LSM CFB",healthy male subjects [1]; 3 mg single oral dose,−0.14 LOG mm
same,"Body sway, LSM CFB",healthy male subjects [1]; 10 mg single oral dose,0.16 LOG mm
same,"Body sway, LSM CFB",healthy male subjects [1]; 25 mg single oral dose,−0.03 LOG mm
same,"Body sway, LSM CFB",healthy male subjects [1]; 50 mg single oral dose,0.12 LOG mm
same,"Body sway, LSM CFB",healthy male subjects [1]; 75 mg single oral dose,−0.06 LOG mm
same,"Body sway, LSM CFB",healthy male subjects [1]; 100 mg single oral dose,0.08 LOG mm
same,QT intervals,dogs,No changes in QT intervals
same,Effect on dopamine release induced by NMDA infusion in the striatum,[2],completely blocked dopamine release
same,"Saccadic peak velocity, LSM CFB",healthy male subjects [3]; 3 mg single oral dose,−16.15 deg/s
same,"Saccadic peak velocity, LSM CFB",healthy male subjects [3]; 10 mg single oral dose,1.46 deg/s
same,"Saccadic peak velocity, LSM CFB",healthy male subjects [3]; 25 mg single oral dose,6.12 deg/s
same,"Saccadic peak velocity, LSM CFB",healthy male subjects [3]; 50 mg single oral dose,2.91 deg/s
same,"Saccadic peak velocity, LSM CFB",healthy male subjects [3]; 75 mg single oral dose,−5.63 deg/s
same,"Saccadic peak velocity, LSM CFB",healthy male subjects [3]; 100 mg single oral dose,13.25 deg/s
same,"Saccadic peak velocity, LSM CFB",healthy male subjects [3]; 125 mg single oral dose,5.98 deg/s
same,"Saccadic peak velocity, LSM CFB",healthy male subjects [3]; 150 mg single oral dose,18.15 deg/s
same,"Saccadic peak velocity, LSM CFB",healthy male subjects [3]; 175 mg single oral dose,5.26 deg/s
same,"Saccadic peak velocity, LSM CFB",healthy male subjects [3]; 200 mg single oral dose,−0.64 deg/s
same,AUC infinite/dose,[4]; 3 mg single oral dose,33.34
same,"AUClast, mean (SD)",[4]; 3 mg single oral dose,85.88 (25.56) hr*ng/ml
same,"AUClast, range",[4]; 3 mg single oral dose,57.37 to 129.02 ng·h/mL
same,"AUC∞, mean (SD)",[4]; 3 mg single oral dose,100.03 (25.04) hr*ng/ml
same,"AUC∞, range",[4]; 3 mg single oral dose,73.65 to 140.04 ng·h/mL
same,"Cmax, mean (SD)",[4]; 3 mg single oral dose,8.33 (2.78) ng/ml
same,"Cmax, range",[4]; 3 mg single oral dose,5.87 to 13.20 ng/mL
same,Cmax/dose,[4]; 3 mg single oral dose,2.78
same,"t1/2, mean (SD)",[4]; 3 mg single oral dose,6.98(1.16) h
same,"t1/2, range",[4]; 3 mg single oral dose,5.20 to 8.77 h
same,"tmax, median",[4]; 3 mg single oral dose,2.02 h
same,"tmax, range",[4]; 3 mg single oral dose,2.00 to 4.15 h
same,AUC infinite/dose,[4]; 10 mg single oral dose,29.54
same,"AUClast, mean (SD)",[4]; 10 mg single oral dose,272.60 (35.69) hr*ng/ml
same,"AUClast, range",[4]; 10 mg single oral dose,198.45 to 321.20 ng·h/mL
same,"AUC∞, mean (SD)",[4]; 10 mg single oral dose,295.38 (32.29) hr*ng/ml
same,"AUC∞, range",[4]; 10 mg single oral dose,233.76 to 338.34 ng·h/mL
same,"Cmax, mean (SD)",[4]; 10 mg single oral dose,25.33 (3.91) ng/ml
same,"Cmax, range",[4]; 10 mg single oral dose,20.40 to 32.30 ng/mL
same,Cmax/dose,[4]; 10 mg single oral dose,2.53
same,"t1/2, mean (SD)",[4]; 10 mg single oral dose,8.51 (0.89) h
same,"t1/2, range",[4]; 10 mg single oral dose,7.01 to 9.45 h
same,"tmax, median",[4]; 10 mg single oral dose,2.00 h
same,"tmax, range",[4]; 10 mg single oral dose,1.00 to 2.00 h
same,AUC infinite/dose,[4]; 25 mg single oral dose,29.25
same,"AUClast, mean (SD)",[4]; 25 mg single oral dose,703.56 (89.80) hr*ng/ml
same,"AUClast, range",[4]; 25 mg single oral dose,608.46 to 864.96 ng·h/mL
same,"AUC∞, mean (SD)",[4]; 25 mg single oral dose,731.29 (87.27) hr*ng/ml
same,"AUC∞, range",[4]; 25 mg single oral dose,640.06 to 883.94 ng·h/mL
same,"Cmax, mean (SD)",[4]; 25 mg single oral dose,74.51 (16.19) ng/ml
same,"Cmax, range",[4]; 25 mg single oral dose,51.00 to 93.00 ng/mL
same,Cmax/dose,[4]; 25 mg single oral dose,2.98
same,"t1/2, mean (SD)",[4]; 25 mg single oral dose,7.81 (0.83) h
same,"t1/2, range",[4]; 25 mg single oral dose,6.78 to 9.41 h
same,"tmax, median",[4]; 25 mg single oral dose,1.00 h
same,"tmax, range",[4]; 25 mg single oral dose,1.00 to 2.00 h
same,AUC infinite/dose,[4]; 50 mg single oral dose,30.94
same,"AUClast, mean (SD)",[4]; 50 mg single oral dose,1473.57 (203.53) hr*ng/ml
same,"AUClast, range",[4]; 50 mg single oral dose,1234.86 to 1780.97 ng·h/mL
same,"AUC∞, mean (SD)",[4]; 50 mg single oral dose,1547.06 (196.89) hr*ng/ml
same,"AUC∞, range",[4]; 50 mg single oral dose,1277.55 to 1828.84 ng·h/mL
same,"Cmax, mean (SD)",[4]; 50 mg single oral dose,140.00 (32.44) ng/ml
same,"Cmax, range",[4]; 50 mg single oral dose,103.00 to 190.00 ng/mL
same,Cmax/dose,[4]; 50 mg single oral dose,2.80
same,"t1/2, mean (SD)",[4]; 50 mg single oral dose,7.81 (0.69) h
same,"t1/2, range",[4]; 50 mg single oral dose,6.99 to 8.68 h
same,"tmax, median",[4]; 50 mg single oral dose,1.53 h
same,"tmax, range",[4]; 50 mg single oral dose,1.00 to 4.00 h
same,AUC infinite/dose,[4]; 75 mg single oral dose,33.98
same,"AUClast, mean (SD)",[4]; 75 mg single oral dose,2406.33 (373.64) hr*ng/ml
same,"AUClast, range",[4]; 75 mg single oral dose,1732.82 to 2969.47 ng·h/mL
same,"AUC∞, mean (SD)",[4]; 75 mg single oral dose,2548.51 (468.23) hr*ng/ml
same,"AUC∞, range",[4]; 75 mg single oral dose,1772.06 to 3367.86 ng·h/mL
same,"Cmax, mean (SD)",[4]; 75 mg single oral dose,225.50 (40.59) ng/ml
same,"Cmax, range",[4]; 75 mg single oral dose,190.00 to 302.00 ng/mL
same,Cmax/dose,[4]; 75 mg single oral dose,3.01
same,"t1/2, mean (SD)",[4]; 75 mg single oral dose,8.42 (1.63) h
same,"t1/2, range",[4]; 75 mg single oral dose,6.84 to 12.01 h
same,"tmax, median",[4]; 75 mg single oral dose,1.50 h
same,"tmax, range",[4]; 75 mg single oral dose,0.50 to 4.00 h
same,AUC infinite/dose,[4]; 100 mg single oral dose,31.36
same,"AUClast, mean (SD)",[4]; 100 mg single oral dose,3027.23 (600.53) hr*ng/ml
same,"AUClast, range",[4]; 100 mg single oral dose,2340.29 to 4326.23 ng·h/mL
same,"AUC∞, mean (SD)",[4]; 100 mg single oral dose,3136.45 (634.60) hr*ng/ml
same,"AUC∞, range",[4]; 100 mg single oral dose,2418.74 to 4525.46 ng·h/mL
same,"Cmax, mean (SD)",[4]; 100 mg single oral dose,307.63 (75.28) ng/ml
same,"Cmax, range",[4]; 100 mg single oral dose,224.00 to 465.00 ng/mL
same,Cmax/dose,[4]; 100 mg single oral dose,3.08
same,"t1/2, mean (SD)",[4]; 100 mg single oral dose,7.63 (0.93) h
same,"t1/2, range",[4]; 100 mg single oral dose,6.36 to 8.84 h
same,"tmax, median",[4]; 100 mg single oral dose,1.50 h
same,"tmax, range",[4]; 100 mg single oral dose,1.00 to 4.08 h
same,AUC infinite/dose,[4]; 125 mg single oral dose,33.50
same,"AUClast, mean (SD)",[4]; 125 mg single oral dose,4059.17 (809.98) hr*ng/ml
same,"AUClast, range",[4]; 125 mg single oral dose,3120.58 to 5579.28 ng·h/mL
same,"AUC∞, mean (SD)",[4]; 125 mg single oral dose,4187.59 (840.18) hr*ng/ml
same,"AUC∞, range",[4]; 125 mg single oral dose,3188.91 to 5732.16 ng·h/mL
same,"Cmax, range",[4]; 125 mg single oral dose,315.00 to 745.00 ng/mL
same,Cmax/dose,[4]; 125 mg single oral dose,3.58
same,"t1/2, mean (SD)",[4]; 125 mg single oral dose,7.26 (0.99) h
same,"t1/2, range",[4]; 125 mg single oral dose,6.06 to 8.72 h
same,"tmax, median",[4]; 125 mg single oral dose,2.00 h
same,"tmax, range",[4]; 125 mg single oral dose,2.00 to 4.00 h
same,AUC infinite/dose,[4]; 150 mg single oral dose,30.22
same,"AUClast, mean (SD)",[4]; 150 mg single oral dose,4361.53 (782.96) hr*ng/ml
same,"AUClast, range",[4]; 150 mg single oral dose,3622.31 to 6015.06 ng·h/mL
same,"AUC∞, mean (SD)",[4]; 150 mg single oral dose,4533.66 (862.77) hr*ng/ml
same,"AUC∞, range",[4]; 150 mg single oral dose,3790.65 to 6362.63 ng·h/mL
same,"Cmax, mean (SD)",[4]; 150 mg single oral dose,413.38 (65.38) ng/ml
same,"Cmax, range",[4]; 150 mg single oral dose,314.00 to 540.00 ng/mL
same,Cmax/dose,[4]; 150 mg single oral dose,2.76
same,"t1/2, mean (SD)",[4]; 150 mg single oral dose,7.53 (0.88) h
same,"t1/2, range",[4]; 150 mg single oral dose,6.10 to 8.51 h
same,"tmax, median",[4]; 150 mg single oral dose,2.00 h
same,"tmax, range",[4]; 150 mg single oral dose,1.00 to 4.00 h
same,AUC infinite/dose,[4]; 175 mg single oral dose,34.02
same,"AUClast, mean (SD)",[4]; 175 mg single oral dose,5754.94 (1013.23) hr*ng/ml
same,"AUClast, range",[4]; 175 mg single oral dose,4681.45 to 7356.86 ng·h/mL
same,"AUC∞, mean (SD)",[4]; 175 mg single oral dose,5954.09 (1047.00) hr*ng/ml
same,"AUC∞, range",[4]; 175 mg single oral dose,4820.27 to 7488.93 ng·h/mL
same,"Cmax, mean (SD)",[4]; 175 mg single oral dose,660.63 (167.66) ng/ml
same,"Cmax, range",[4]; 175 mg single oral dose,451.00 to 893.00 ng/mL
same,Cmax/dose,[4]; 175 mg single oral dose,3.78
same,"t1/2, mean (SD)",[4]; 175 mg single oral dose,7.48 (0.87) h
same,"t1/2, range",[4]; 175 mg single oral dose,5.91 to 8.83 h
same,"tmax, median",[4]; 175 mg single oral dose,2.01 h
same,"tmax, range",[4]; 175 mg single oral dose,1.02 to 4.00 h
same,AUC infinite/dose,[4]; 200 mg single oral dose,33.61
same,"AUClast, mean (SD)",[4]; 200 mg single oral dose,6490.47 (1144.87) hr*ng/ml
same,"AUClast, range",[4]; 200 mg single oral dose,5120.43 to 8737.25 ng·h/mL
same,"AUC∞, mean (SD)",[4]; 200 mg single oral dose,6721.82 (1227.19) hr*ng/ml
same,"AUC∞, range",[4]; 200 mg single oral dose,5273.49 to 9126.15 ng·h/mL
same,"Cmax, mean (SD)",[4]; 200 mg single oral dose,656.00 (104.74) ng/ml
same,"Cmax, range",[4]; 200 mg single oral dose,491.00 to 795.00 ng/mL
same,Cmax/dose,[4]; 200 mg single oral dose,3.28
same,"t1/2, mean (SD)",[4]; 200 mg single oral dose,7.35 (0.58) h
same,"t1/2, range",[4]; 200 mg single oral dose,6.72 to 8.33 h
same,"tmax, median",[4]; 200 mg single oral dose,3.00 h
same,"tmax, range",[4]; 200 mg single oral dose,1.00 to 4.00 h

# Reference: PMC9302689 (British Journal of Clinical Pharmacology, 2022)
